Data on one molecule can be found in ChEMBL document CHEMBL2169742, “Design, synthesis, and biological evaluation of novel transrepression-selective liver X receptor (LXR) ligands with 5,11-dihydro-5-methyl-11-methylene-6H-dibenz[b,e]azepin-6-one skeleton” (J Med Chem, 2012).

Activity calls are given as the source filed them. No cut-off for these calls is given here.

The target of experiment [1] is T1, Peroxisome proliferator-activated receptor gamma (Homo sapiens) (UniProt P37231).
T1 sequence (whole entry): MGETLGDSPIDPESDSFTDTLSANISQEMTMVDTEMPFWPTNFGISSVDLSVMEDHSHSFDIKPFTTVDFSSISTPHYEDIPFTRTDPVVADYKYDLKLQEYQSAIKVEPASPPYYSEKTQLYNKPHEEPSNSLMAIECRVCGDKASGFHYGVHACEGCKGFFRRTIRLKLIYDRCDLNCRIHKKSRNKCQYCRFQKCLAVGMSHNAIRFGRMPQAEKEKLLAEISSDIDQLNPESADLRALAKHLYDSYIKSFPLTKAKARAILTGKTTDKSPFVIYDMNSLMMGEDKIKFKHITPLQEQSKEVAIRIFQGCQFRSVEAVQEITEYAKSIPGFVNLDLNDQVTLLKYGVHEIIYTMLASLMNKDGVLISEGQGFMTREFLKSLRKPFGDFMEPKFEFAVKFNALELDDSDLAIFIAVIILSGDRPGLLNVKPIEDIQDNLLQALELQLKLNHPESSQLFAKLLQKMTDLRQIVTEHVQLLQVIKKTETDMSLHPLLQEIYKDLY
The experiment is described as follows: Agonist activity at human Gal4-fused PPARgamma assessed as luciferase activity at 10 uM by reporter gene assay relative to control. The class given is functional.

Experiment [2] has as its system Peritoneal macrophage cell. In words: Inhibition of LPS-induced IL-1beta mRNA expression in LXRalpha-deficient C57BL/6J mouse peritoneal macrophages at 10 uM incubated for 6 hrs prior to LPS-challenge measured after 18 hrs by RT-PCR analysis. The class given is functional, cell-based. In short, it runs like this:
(§1)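 Thioglycollate-elicited peritoneal macrophages (wild-type C57BL/6J or LXRα-null, 8–10 weeks) were plated at 4 × 10⁶/well and pretreated with compound 6 h before LPS 100 ng/mL. Cells were harvested after 18 h. il-6 and il-1β mRNA were measured by real-time quantitative PCR, normalized to GAPDH.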

For experiment [3], the target named is T2, Bile acid receptor (Homo sapiens) (UniProt Q96RI1).
T2 sequence (whole entry): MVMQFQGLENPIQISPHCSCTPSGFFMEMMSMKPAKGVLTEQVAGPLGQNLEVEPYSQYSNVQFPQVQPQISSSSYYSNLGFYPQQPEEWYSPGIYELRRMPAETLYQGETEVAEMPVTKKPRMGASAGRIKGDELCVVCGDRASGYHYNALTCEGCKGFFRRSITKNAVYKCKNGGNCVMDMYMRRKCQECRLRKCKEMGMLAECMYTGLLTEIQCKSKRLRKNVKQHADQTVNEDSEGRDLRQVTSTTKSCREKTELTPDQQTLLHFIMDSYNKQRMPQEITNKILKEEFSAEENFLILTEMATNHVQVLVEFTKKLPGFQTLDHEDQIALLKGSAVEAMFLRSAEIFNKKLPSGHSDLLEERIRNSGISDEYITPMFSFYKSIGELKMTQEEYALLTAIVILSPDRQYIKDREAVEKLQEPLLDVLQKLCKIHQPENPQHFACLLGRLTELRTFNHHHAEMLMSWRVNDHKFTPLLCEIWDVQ
In words: Agonist activity at human Gal4-fused FXR assessed as luciferase activity at 0.03 to 10 uM by reporter gene assay. The class given is functional.

Experiment [4] can be described thus: Transrepressional activity at LXR in C57BL/6J mouse peritoneal macrophages assessed as inhibition of LPS-induced IL-6 mRNA expression at 10 uM incubated for 6 hr prior to LPS-challenge measured after 18 hrs by RT-PCR analysis. Summed up:
as §1

Experiment [5] is described as follows: Transrepressional activity at LXR in C57BL/6J mouse peritoneal macrophages assessed as inhibition of LPS-induced IL-1beta mRNA expression at 10 uM incubated for 6 hr prior to LPS-challenge measured after 18 hrs by RT-PCR analysis. Summed up: as §1
For experiment [6], the target named is T3, Oxysterols receptor LXR-beta (Homo sapiens, UniProt P55055).
T3 sequence (P55055 whole entry): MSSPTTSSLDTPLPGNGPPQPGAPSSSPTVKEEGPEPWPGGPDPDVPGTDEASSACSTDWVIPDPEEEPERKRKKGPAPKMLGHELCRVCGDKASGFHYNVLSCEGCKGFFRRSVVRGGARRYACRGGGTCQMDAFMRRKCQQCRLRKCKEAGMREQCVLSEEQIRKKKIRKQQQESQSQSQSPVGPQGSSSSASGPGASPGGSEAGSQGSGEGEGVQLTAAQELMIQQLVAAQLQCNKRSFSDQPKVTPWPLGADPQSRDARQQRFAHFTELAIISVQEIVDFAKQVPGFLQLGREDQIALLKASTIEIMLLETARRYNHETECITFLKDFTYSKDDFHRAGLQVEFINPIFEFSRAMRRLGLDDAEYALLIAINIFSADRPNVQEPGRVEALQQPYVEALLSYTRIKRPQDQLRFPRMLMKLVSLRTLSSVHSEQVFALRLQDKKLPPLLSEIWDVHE
The experiment is described as follows: Transactivational antagonist activity at human LXRbeta transfected in HEK293 cells expressing CMX-Gal4N assessed as inhibition of T1317-induced luciferase activity after 16 hrs by reporter gene assay. The experiment is classed as functional, cell-based. (In general: Reporter assays use an easily measured gene product as a stand-in for the process of interest.)

The target in experiment [7] is T4, Oxysterols receptor LXR-alpha (Homo sapiens) (UniProt Q13133).
T4 sequence (whole entry): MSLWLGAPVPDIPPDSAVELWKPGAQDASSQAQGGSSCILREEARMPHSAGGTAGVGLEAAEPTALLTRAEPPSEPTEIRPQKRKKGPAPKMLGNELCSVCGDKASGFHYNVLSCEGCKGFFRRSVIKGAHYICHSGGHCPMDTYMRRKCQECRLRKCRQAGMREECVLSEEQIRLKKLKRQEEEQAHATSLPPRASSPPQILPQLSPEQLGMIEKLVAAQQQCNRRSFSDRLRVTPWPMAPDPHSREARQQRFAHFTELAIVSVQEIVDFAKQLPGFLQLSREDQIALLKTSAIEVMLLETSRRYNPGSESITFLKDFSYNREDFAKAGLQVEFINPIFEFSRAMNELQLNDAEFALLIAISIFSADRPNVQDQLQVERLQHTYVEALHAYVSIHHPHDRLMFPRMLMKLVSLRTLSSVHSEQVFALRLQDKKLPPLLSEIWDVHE
The experiment is described as follows: Transactivational antagonist activity at human LXRalpha transfected in HEK293 cells coexpressing CMX-Gal4N-NCoR assessed as NCoR recruitment after 16 hrs by reporter gene assay. The experiment is classed as functional, cell-based. Summed up:
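Mammalian two-hybrid in HEK293 cells by calcium phosphate cotransfection: CMX-VP16N-hLXRα, Gal4N-fused SRC1, DRIP205, NCoR or SMRT (15 ng), tk-MH100×4-luc (50 ng) and CMX-β-gal (10 ng). Compound or DMSO added 8 h after transfection for 16 h. Luciferase was normalized to β-galactosidase, in triplicate.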

What is called IC50 is the concentration at which inhibition is half-maximal. On to `C=C1c2ccccc2C(=O)N(C)c2ccc(CC)cc21`, for which the figures for the Activity in experiment [1] and in experiment [7] were 20% and “Dose-dependent effect”, respectively. Further, the inhibition entry in experiment [2] was “inactive”. Also, the outcome in experiment [3] was inactive. For the same molecule, the inhibition entry in experiment [4] and in experiment [5] was “Active” each time. For the same molecule, the half-inhibitory concentration (IC50) in experiment [6] was more than 30 µM.
